Measurements taken from ChEMBL document CHEMBL4033777, “Next-Generation Hypoxic Cell Radiosensitizers: Nitroimidazole Alkylsulfonamides” (J Med Chem, 2018).
pIC50: −log10 of the molar value. In brackets after ≈: the same amount, converted by molar mass. Each block holds one compound with its values, some of them ahead of it.

How the values were obtained:
[1] = test system: HCT-116; test: Hypoxia radiosensitization activity in human HCT116 cells assessed as survival ratio by measuring ratio of cell survival with 15 Gy radiation in absence to presence of compound at anoxic IC50 preincubated for 1 hr followed by 15 Gy irradiation measured after 10 days by methylene blue staining-based cell counting method; assay type: functional
Procedure, shortened: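 Anoxic HCT116 cells were seeded at 10^5/well and treated at the anoxic IC50 concentration for 1 h at room temperature. They were irradiated with 15 Gy (60Co, ~2 Gy/min) in a sealed steel box, then plated clonogenically. Colonies of >50 cells were counted […]. SR15 = survival with radiation / survival with drug + radiation.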

[2] = test system: HCT-116; test: Cytotoxicity against human HCT116 cells at anoxic IC50 incubated for 1 hr at 21 degC by clonogenic survival assay; conditions: hct-116, 1 h
[3] = test system: HCT-116; test: Cytotoxicity against human HCT116 cells incubated for 4 hrs under aerobic condition measured after 5 days by sulforhodamine B assay; assay type: cell-based
Procedure, shortened: (§1)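 STR-authenticated, mycoplasma-free HCT116 cells in αMEM + 5% FCS were seeded at 700 cells/well and allowed 2 h to attach. Drug was added from DMSO stocks (<1% DMSO) in serial 3-fold dilutions for 4 h, oxic or anoxic (Pd-catalyst anaerobic chamber, medium pre-equilibrated ≥3 days). After washing, cells regrew for 5 days before SRB staining and IC50 determination.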

[4] = test system: HCT-116; test: Cytotoxicity against human HCT116 cells incubated for 4 hrs under anaerobic condition measured after 5 days by sulforhodamine B assay; assay type: functional, cell-based; procedure, shortened: as §1
[5] = test system: HCT-116; test: Hypoxic cytotoxicity ratio of IC50 for human HCT116 cells under oxic condition to IC50 for human HCT116 cells under anoxic condition
Procedure, shortened: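 HCT116 cells, 700 per well and attached 2 h, got a 4 h exposure to 3-fold serial dilutions (<1% DMSO) under air or in a Pd-catalyst anaerobic chamber with pre-equilibrated medium. Cells were washed, regrown 5 days, and stained with sulforhodamine B to give IC50. HCR = oxic IC50 / anoxic IC50.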

[6] = Solubility of the compound in alphaMEM containing 5% FCS and 1% DMSO by HPLC analysis; assay type: physicochemical
Procedure, shortened: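 Saturated drug solutions were incubated at 37 °C in αMEM with 5% FCS and 1% DMSO. Dissolved drug was quantified by HPLC.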

[7] = Electrophilicity of the compound in pH 7 phosphate buffer assessed as one-electron reduction potential
Procedure, shortened: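 The one-electron reduction potential was set by pulse radiolysis equilibria at pH 7.0 (2.5 mM phosphate), established within 20 µs against benzylviologen, methylviologen or triquat. ΔE came from equilibrium constants via the Nernst equation, at three concentration ratios and 22 ± 2 °C.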

[8] = test system: Mus musculus; test: Toxicity in NIH-III mouse xenografted with human HCT116 cells assessed as change in body weight with 12.5 Gy radiation at 2.20 mmol/kg, iv administered as single dose; conditions: in vivo
[9] = Tmax in plasma of NIH-III mouse xenografted with human HCT116 cells at 2.20 mmol/kg, iv administered as single dose by HPLC analysis; assay type: ADME, organism-based; conditions: 2.2 mmol/kg
Procedure, shortened: (§2)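 Female NIH-III mice bearing subcutaneous HCT116 tumors (10^6 cells; ~300 mm3) got a single i.v. dose at the MAD or 75% of the MTD. Vehicle was saline with 1% DMSO, or saline with 2 equivalents of NaHCO3 for the phosphates. Plasma and tumor were sampled at multiple times by cardiac puncture and excision, drug was measured by HPLC, and Tmax came from noncompartmental analysis.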

[10] = test system: Mus musculus; test: Drug level in NIH-III mouse assessed as maximum achievable dose at 10 ml/kg, iv; assay type: ADME; conditions: in vivo
Procedure, shortened: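 Non-tumor-bearing female NIH-III mice (~20 g) received freshly prepared solutions i.v. at 10 mL/kg in 0.9% saline with 1% DMSO, or saline with 2 molar equivalents NaHCO3 for phosphate prodrugs. MAD was the maximum dose that dissolved in the injection volume.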

[11] = Tmax in tumor of NIH-III mouse xenografted with human HCT116 cells at 2.20 mmol/kg, iv administered as single dose by HPLC analysis; assay type: ADME, organism-based, Neoplasm; conditions: 2.2 mmol/kg; procedure, shortened: as §2
[12] = Cmax in tumor of NIH-III mouse xenografted with human HCT116 cells at 2.20 mmol/kg, iv administered as single dose by HPLC analysis; assay type: ADME, organism-based, Neoplasm; set-up: dose 2.2 mmol/kg, route intravenous; conditions: in vivo
Procedure, shortened: (§3)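 Female NIH-III mice bearing subcutaneous HCT116 xenografts (10^6 cells inoculated). At ca. 300 mm3 tumor size, a single i.v. dose was given at the MAD or 75% of the MTD. Vehicle was 0.9% saline with 1% DMSO, or saline with 2 molar equivalents NaHCO3 for phosphate prodrugs. Plasma and tumor were sampled at multiple times by cardiac puncture and excision, assayed by HPLC, and analysed noncompartmentally.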

[13] = test system: HCT-116; test: In vivo hypoxia radiosensitization activity in human HCT116 cells xenografted in NIH-III mouse assessed as survival ratio by measuring ratio of cell survival with 12.5 Gy radiation in absence to presence of compound at 2.20 mmol/kg, iv pretreated as single dose for 10 mins followed by irradiation measured after 18 hrs by excision assay; assay type: functional
[14] = test system: Plasma; test: Cmax in plasma of NIH-III mouse xenografted with human HCT116 cells at 2.20 mmol/kg, iv administered as single dose by HPLC analysis; assay type: ADME, organism-based; set-up: dose 2.2 mmol/kg, route intravenous; conditions: in vivo; procedure, shortened: as §3
[15] = test system: HCT-116; test: Hypoxia radiosensitization activity in human HCT116 cells assessed as survival ratio by measuring ratio of cell survival with radiation in absence to presence of compound at 0.11 mM preincubated for 1 hr followed by 6 to 29 Gy irradiation measured after 10 days by methylene blue staining-based cell counting method relative to misonidazole; assay type: functional
[16] = test system: HCT-116; test: Hypoxia radiosensitization activity in human HCT116 cells assessed as survival ratio by measuring ratio of cell survival with radiation in absence to presence of compound at 0.11 mM preincubated for 1 hr followed by 6 to 29 Gy irradiation measured after 10 days by methylene blue staining-based cell counting method; assay type: functional
[17] = test system: HCT-116; test: Hypoxia radiosensitization activity in human HCT116 cells assessed as survival ratio by measuring ratio of cell survival with radiation in absence to presence of compound at 0.08 mM preincubated for 1 hr followed by 6 to 29 Gy irradiation measured after 10 days by methylene blue staining-based cell counting method relative to misonidazole; assay type: functional
[18] = test system: HCT-116; test: Hypoxia radiosensitization activity in human HCT116 cells assessed as survival ratio by measuring ratio of cell survival with radiation in absence to presence of compound at 0.08 mM preincubated for 1 hr followed by 6 to 29 Gy irradiation measured after 10 days by methylene blue staining-based cell counting method; assay type: functional

solubility [6]: 45.7 mM (≈ 15.2 mg/mL)
SMILES: CCN(CC)CCNS(=O)(=O)CCn1c([N+](=O)[O-])cnc1C
Ratio [1]: 9
Activity [2]: Non-Toxic
pIC50 [4]: 2.89
Ratio IC50 [5]: 2

solubility [6]: 2.77 mM (≈ 0.843 mg/mL)
SMILES: Cc1ncc([N+](=O)[O-])n1CCS(=O)(=O)N1CCOCC1
Ratio [1]: 1.33
Activity [2]: Non-Toxic
pIC50 [4]: 4.42
Ratio IC50 [5]: 1.5

solubility [6]: 72.1 mM (≈ 20.1 mg/mL)
SMILES: O=C(O)CCNS(=O)(=O)Cn1ccnc1[N+](=O)[O-]
Ratio [1]: 2
Activity [2]: Non-Toxic
pIC50 [3]: 2.32 to 3.42
pIC50 [4]: 2.36
Ratio IC50 [5]: 1

solubility [6]: 16 mM (≈ 4.45 mg/mL)
SMILES: COCCNS(=O)(=O)CCn1cnc([N+](=O)[O-])c1
Activity [7]: -538 mV
Ratio [1]: 9
Activity [2]: Non-Toxic
pIC50 [4]: < 2.28

solubility [6]: 17 mM (≈ 5.21 mg/mL)
SMILES: COCCCNS(=O)(=O)CCn1c([N+](=O)[O-])cnc1C
Ratio [1]: 5
Activity [2]: Non-Toxic
pIC50 [4]: 2.43
Ratio IC50 [5]: 1.2

solubility [6]: 44.1 mM (≈ 15.3 mg/mL)
SMILES: Cc1ncc([N+](=O)[O-])n1CCS(=O)(=O)NCCN1CCOCC1
Ratio [1]: 2.71
Activity [2]: Non-Toxic
pIC50 [4]: 3.10
Ratio IC50 [5]: 1.4

solubility [6]: 14.5 mM (≈ 4.6 mg/mL)
SMILES: Cc1ncc([N+](=O)[O-])n1CCS(=O)(=O)N1CCN(C)CC1
Ratio [1]: 1.8
Activity [2]: Non-Toxic
pIC50 [4]: 2.80
Ratio IC50 [5]: 0.6

solubility [6]: > 53.8 mM
SMILES: Cc1ncc([N+](=O)[O-])n1CCS(=O)(=O)NCCCN(C)C
Ratio [1]: 8
Activity [2]: Non-Toxic
pIC50 [4]: 2.92
Ratio IC50 [5]: 3

solubility [6]: > 100 mM
SMILES: O=[N+]([O-])c1cn(CCS(=O)(=O)NCCO)cn1
Ratio [1]: 6.3
Activity [2]: Non-Toxic
pIC50 [4]: 1.96
Ratio IC50 [5]: 1

solubility [6]: 59.4 mM (≈ 16.5 mg/mL)
SMILES: COCCNS(=O)(=O)CCn1ccnc1[N+](=O)[O-]
Activity [7]: -391 mV
Ratio [1]: 6.4
Activity [2]: Non-Toxic
pIC50 [3]: 2.32 to 3.42
pIC50 [4]: 3.40
Ratio IC50 [5]: 5

Second part, the compound before the results:

SMILES: O=C(O)CNS(=O)(=O)Cn1ccnc1[N+](=O)[O-]
Ratio [1]: 4
Activity [2]: Non-Toxic
pIC50 [3]: 2.32 to 3.42
pIC50 [4]: 3.05
Ratio IC50 [5]: 10
solubility [6]: 59.3 mM (≈ 15.7 mg/mL)

SMILES: O=[N+]([O-])c1cncn1CS(=O)(=O)NCCOP(=O)(O)O
Activity [8]: Non-Toxic
Tmax [9]: 10 min
Drug uptake [10]: 2.2 mmol/kg
Tmax [11]: 30 min
Cmax [12]: 140 µM
Ratio [13]: 13
Cmax [14]: 1100 µM

SMILES: COCCNS(=O)(=O)Cn1cncc1[N+](=O)[O-]
fold change (FC) [15]: 0.44
Ratio [16]: 1.9
Activity [2]: Non-Toxic

SMILES: COCCNS(=O)(=O)Cn1ccnc1[N+](=O)[O-]
Activity [2]: Non-Toxic
pIC50 [3]: 2.32 to 3.42
fold change (FC) [17]: 0.78
Ratio [18]: 2.9

SMILES: O=[N+]([O-])c1nccn1CS(=O)(=O)NCCN1CCCC1
Ratio [1]: 1.7
Activity [2]: Non-Toxic
pIC50 [3]: 2.32 to 3.42
pIC50 [4]: 4.96
Ratio IC50 [5]: 96
solubility [6]: 16.1 mM (≈ 4.88 mg/mL)

SMILES: O=[N+]([O-])c1nccn1CS(=O)(=O)NCCOP(=O)(O)O
Activity [8]: Non-Toxic
Tmax [9]: 10 min
Drug uptake [10]: 2.2 mmol/kg
Tmax [11]: 10 min
Cmax [12]: 320 µM
Ratio [13]: 10
Cmax [14]: 900 µM
solubility [6]: 185 mM (≈ 61.1 mg/mL)

SMILES: O=[N+]([O-])c1cn(CS(=O)(=O)NCCN2CCOCC2)cn1
Ratio [1]: 7
Activity [2]: Non-Toxic
pIC50 [4]: 2.48
Ratio IC50 [5]: 1.3

SMILES: O=[N+]([O-])c1cncn1CCS(=O)(=O)NCCOP(=O)(O)O
Drug uptake [10]: 2.2 mmol/kg
Ratio [13]: 2.6

SMILES: COCC(O)Cn1ccnc1[N+](=O)[O-] (configuration not stated) [MISONIDAZOLE]
Activity [7]: -389 mV
Ratio [1]: 7.1
Activity [2]: Non-Toxic
pIC50 [4]: 3.28
Ratio IC50 [5]: >62.44
solubility [6]: > 100 mM

SMILES: O=[N+]([O-])c1nccn1CCS(=O)(=O)NCCOP(=O)(O)O
Tmax [9]: 10 min
Drug uptake [10]: 2.2 mmol/kg
Tmax [11]: 10 min
Cmax [12]: 390 µM
Ratio [13]: 2.9
Cmax [14]: 1140 µM

SMILES: O=[N+]([O-])c1cn(CS(=O)(=O)NCCO)cn1
pIC50 [4]: < 2.22
Ratio IC50 [5]: <0.5
